Results pooled from the literature.
Lines come from different studies, so protocols differ.
Target: Tyrosine-protein kinase ABL2 (ABL2, Homo sapiens, UniProt P42684)

Structure (SMILES)	assay	conditions	remaining binding [%]
N#CC1(c2ccccn2)CCN(Cc2cc(C(=O)N3CCCC3)c(=O)n3ccccc23)CC1	cell-free assay, competition with immobilised ligand	1 µM	100
COc1cnc(Nc2cccc(S(N)(=O)=O)c2)nc1N1CCN(c2ccccc2)C(=O)C1	binding, competition with immobilised ligand	1 µM	100
N#Cc1ccc(Nc2ccc3[nH]c(=O)[nH]c3c2)c(Cl)c1	cell-free assay, competition with immobilised ligand	1 µM	93
CS(=O)(=O)CCNCc1ccc(-c2ccc3ncnc(Nc4ccc(OCc5cccc(F)c5)c(Cl)c4)c3c2)o1	cell-free assay, competition with immobilised ligand	10 µM	100
C[C@@H](c1cccc(C#N)c1)n1cc(Cl)cc(C(N)=O)c1=N	cell-free assay, competition with immobilised ligand	1 µM	84
O=C(NCCCN1CCOCC1)c1ccc(Nc2nccc(-c3cc4ccccc4s3)n2)cc1	binding, competition with immobilised ligand	1 µM	85
O=C(Nc1cccnn1)N1CC(C/C=C/c2cncc(Oc3ccc(C(F)(F)F)cn3)n2)C1	cell-free assay, competition with immobilised ligand	1 µM	100
COc1cc2ncnc(Nc3ccc(F)c(Cl)c3)c2cc1OCCCN1CCOCC1	cell-free assay, competition with immobilised ligand	10 µM	83
C[C@@H]1CCN(c2nccc(-c3cnn4ncccc34)n2)C1	binding	1 µM	76
CCN(CC)Cc1cc(Nc2ccnc3cc(Cl)ccc23)ccc1O	cell-free assay, competition with immobilised ligand	0.1 µM	97
CNC(=O)[C@@H]1CC[C@@H](n2c(-c3ccc4cnccc4c3)nc3ccc(C(=O)NCc4cccc(C(N)=O)c4)cc32)C1	binding, competition with immobilised ligand	1 µM	98
CCN(CC)CCNC(=O)c1c(C)[nH]c(/C=C2\C(=O)Nc3ccc(F)cc32)c1C	cell-free assay, competition with immobilised ligand	0.1 µM	92
Nc1ncc2c(n1)-c1c([nH]c3ccc(C#CC4CC4)cc13)CCCC2	binding, competition with immobilised ligand	1 µM	86
O=C(Nc1c[nH]nc1C(=O)NC1CCNCC1)c1cc(F)cc(F)c1	binding, competition with immobilised ligand	1 µM	100
O=C(NCCCN1CCOCC1)c1ccc(Nc2ncc(Cl)c(-c3ccc(Cl)s3)n2)cc1	binding, competition with immobilised ligand	1 µM	67
N[C@@H]1CCN(c2nccc(-c3cnn4ncccc34)n2)C1	binding	1 µM	96
CNC(=O)c1cc(Oc2ccc(NC(=O)Nc3ccc(Cl)c(C(F)(F)F)c3)cc2)ccn1	cell-free assay, competition with immobilised ligand	10 µM	33
O=C(NCCCC1CCCCC1)c1ccc(CNC(=O)c2cnn(-c3ccccc3)c2C(F)(F)F)cc1	cell-free assay, competition with immobilised ligand	0.1 µM	87
CN(C)c1ncc(F)c(-c2cnn3ncccc23)n1	binding	1 µM	100
c1cncc(-c2cccc(Nc3nccc(NC4CCCCC4)n3)c2)c1	binding, competition with immobilised ligand	10 µM	56
CN(CCCC(F)(F)F)c1nccc(-c2cnn3ncccc23)n1	binding	1 µM	93
CSc1cccnc1N1CCN(Cc2nc3ccccc3[nH]2)CC1	cell-free assay, competition with immobilised ligand	1 µM	98
CN1CC[C@H](c2c(O)cc(O)c3c(=O)cc(-c4ccccc4Cl)oc23)[C@H](O)C1	cell-free assay, competition with immobilised ligand	10 µM	80
CC1CCCN1c1nccc(-c2cnn3ncccc23)n1 (stereo not drawn)	binding	1 µM	100
CS(=O)(=O)N1CCCC(NC(=O)[C@H](CCC2CCCCC2)NC(=O)c2ccc(CNC(=O)c3cnc4ccccn34)cc2)C1 (stereo partly drawn)	cell-free assay, competition with immobilised ligand	0.1 µM	56
COc1ccnn2ncc(-c3ccnc(N(C)C)n3)c12	binding	1 µM	86
C=CC(=O)N1CCC(C(=O)NCC(=O)N2CCN(c3nc(-c4cnc(N)nc4C(F)F)nc(N4CCOCC4)n3)CC2)CC1	binding, competition with immobilised ligand	1 µM	91
Cc1c(-c2ccccc2)oc2c(C(=O)OCCN3CCCCC3)cccc2c1=O	cell-free assay, competition with immobilised ligand	0.1 µM	100
CS(=O)(=O)c1cc(C2(NC(=O)c3cncc4c3cnn4-c3ccc(F)cc3)CC2)ccn1	cell-free assay, competition with immobilised ligand	1 µM	95
COc1ncc2cc3ccccc3nc2c1C#N	cell-free assay, competition with immobilised ligand	5 µM	96
